This passage reports Ratio ED50, IC50 and EC50 results from ChEMBL document CHEMBL3351232, “Flemingins G-O, cytotoxic and antioxidant constituents of the leaves of Flemingia grahamiana” (J Nat Prod, 2014).

Data set [1] can be described thus: Activity index, ratio of compound ED50 to quercetin ED50 for antioxidant activity assessed as DPPH scavenging activity after 30 mins by spectrophotometry.
In another data set the test system is MCF7. Kind of data set: Cytotoxicity against human MCF7 cells after 48 hrs by PrestoBlue cell viability assay. The class given is functional, cell-based. The settings on record: MCF7, 48 h. The method in brief:
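MCF-7 cells grown in DMEM with 10% FBS, 2 mM L-glutamine, penicillin and streptomycin, 37 °C, 5% CO2. Seeded for exponential growth, then after 24 h switched to medium containing compound or DMSO vehicle (0.1% or 1.0% v/v). Viability read by PrestoBlue fluorescence after 48 h, as % of vehicle control. Six replicates, at least three independent experiments, means ± SE.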

The nature of data set [2]: Antioxidant activity assessed as DPPH scavenging activity after 30 mins by spectrophotometry. In kind it is physicochemical. As to conditions: 0.5 h; read-out: ED50 (the source's name). Summed up: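 Samples prepared in double-distilled methanol at 320, 160, 80, 40, 20, 10, 5 and 2.5 μg/mL. 1.0 mL added to 2.0 mL of 76 μM DPPH in methanol, held 30 min at room temperature, remaining DPPH read at 517 nm. Control was methanol plus DPPH; quercetin served as positive control. EC50 (50% absorbance decrease) obtained from a plot of % scavenged versus initial concentration.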
(In general: DPPH is a stable violet radical that fades when it is reduced.)

The term IC50 denotes the point on the concentration scale where inhibition reaches its midpoint. Higher therefore signals weaker potency in that assay. With `CC(C)=CCCC1(C)C=Cc2c(O)c(C(=O)/C=C/c3cc(O)ccc3O)cc(O)c2O1` (stereo not given), in data set [1], the Ratio ED50 worked out at 2.4. Further, in the data set on MCF7, the IC50 stood at 7.6 µM. Moreover, in data set [2], the EC50 came out at 5.9 µM.
On to `Cc1cc(O)c2c(c1)C(=O)c1cc(O)cc(O)c1C2=O` [EMODIN], for which the concentration for half-maximal inhibition (IC50) in the data set on MCF7 was determined as 317 µM.
Same read-out and setting: then `CC(C)(O)/C=C/CC1(C)C=Cc2c(O)c(C(=O)/C=C/c3cc(O)ccc3O)cc(O)c2O1` (stereo not given), with above 228 µM.
As for `C=C(C)C(O)CCC1(C)C=Cc2c(O)c(C(=O)/C=C/c3cc(O)ccc3O)cc(O)c2O1` (stereo not given), the Ratio ED50 in data set [1] amounted to 3.3. In addition, the IC50 in the data set with MCF7 amounted to 221 µM. Besides, the EC50 in data set [2] came to 8.3 µM.
With `O=c1c(O)c(-c2ccc(O)c(O)c2)oc2cc(O)cc(O)c12` [QUERCETIN], in data set [2], the EC50 is 2.5 µM.
With `CC(C)=CCCC1(C)C=Cc2c(O)c(C(=O)/C=C/c3ccccc3O)cc(O)c2O1` (stereo not given), in data set [1], the Ratio ED50 is 1.8. In the data set on MCF7, this molecule came in with an IC50 of 8.9 µM. For the same molecule, the EC50 in data set [2] was determined as 4.4 µM.
As to `CC(C)(O)/C=C/CC1(C)C=Cc2c(O)c(C(=O)/C=C/c3ccccc3O)cc(O)c2O1` (stereo not given), the IC50 in the data set on MCF7 was above 236 µM.
As for `C=C(C)C(O)CCC1(C)C=Cc2c(O)c(C(=O)/C=C/c3c(O)cccc3O)cc(O)c2O1` (stereo not given), the Ratio ED50 in data set [1] stood at 3.5. Further, in data set [2], the EC50 was determined as 8.9 µM.
`C=C(C)C(O)CCC1(C)C=Cc2c(O)c(C(=O)/C=C/c3ccccc3O)cc(O)c2O1` (mixture of isomers) yielded an IC50 in the data set with MCF7 above 236 µM.
The same measure, in the same setting: then `CC(C)n1nc(C#Cc2ccncc2)c2c(N)ncnc21`, with 5 µM.
For `CC(C)=CCCC1(C)C=Cc2c(O)c(C(=O)/C=C/c3c(O)cccc3O)cc(O)c2O1` (stereo not given), in data set [1], the Ratio ED50 turned out to be 3.1. Besides, in the data set with MCF7, the 50% inhibitory concentration (IC50) was above 237 µM. Also, in data set [2], the EC50 is 7.8 µM.
